Our source for the activity, Activity and IC50 values is ChEMBL document CHEMBL4043093, “2-Oxo-3, 4-dihydropyrimido[4, 5-d]pyrimidinyl derivatives as new irreversible pan fibroblast growth factor receptor (FGFR) inhibitors” (Eur J Med Chem, 2017).

Data set [1] addresses VEGFR2 (vascular endothelial growth factor receptor 2) (Homo sapiens, UniProt P35968). Put plainly: Inhibition of wild-type human partial length VEGFR2 (R787 to P1253 residues) expressed in HEK293 cells assessed as residual activity at 1000 nM after 30 mins by Kinomescan method relative to control. The following applies: read-out: Activity. The data set is classed as cell-based.

For data set [2], the target named is Phosphatidylinositol 4-phosphate 5-kinase type-1 gamma (Homo sapiens) (UniProt O60331). Put plainly: Inhibition of wild-type human partial length PIP5K1C (M1 to T668 residues) expressed in HEK293 cells assessed as residual activity at 1000 nM after 30 mins by Kinomescan method relative to control. Format: cell-based.
In data set [3] the target is Serine/threonine-protein kinase N2 (Homo sapiens) (UniProt Q16513). Description: Inhibition of wild-type human partial length PKN2 (E634 to C984 residues) expressed in Escherichia coli BL21 assessed as residual activity at 1000 nM after 30 mins by Kinomescan method relative to control.
Sequence of Serine/threonine-protein kinase N2 (Homo sapiens) (Q16513 whole entry, looked up, the tested form may be a part): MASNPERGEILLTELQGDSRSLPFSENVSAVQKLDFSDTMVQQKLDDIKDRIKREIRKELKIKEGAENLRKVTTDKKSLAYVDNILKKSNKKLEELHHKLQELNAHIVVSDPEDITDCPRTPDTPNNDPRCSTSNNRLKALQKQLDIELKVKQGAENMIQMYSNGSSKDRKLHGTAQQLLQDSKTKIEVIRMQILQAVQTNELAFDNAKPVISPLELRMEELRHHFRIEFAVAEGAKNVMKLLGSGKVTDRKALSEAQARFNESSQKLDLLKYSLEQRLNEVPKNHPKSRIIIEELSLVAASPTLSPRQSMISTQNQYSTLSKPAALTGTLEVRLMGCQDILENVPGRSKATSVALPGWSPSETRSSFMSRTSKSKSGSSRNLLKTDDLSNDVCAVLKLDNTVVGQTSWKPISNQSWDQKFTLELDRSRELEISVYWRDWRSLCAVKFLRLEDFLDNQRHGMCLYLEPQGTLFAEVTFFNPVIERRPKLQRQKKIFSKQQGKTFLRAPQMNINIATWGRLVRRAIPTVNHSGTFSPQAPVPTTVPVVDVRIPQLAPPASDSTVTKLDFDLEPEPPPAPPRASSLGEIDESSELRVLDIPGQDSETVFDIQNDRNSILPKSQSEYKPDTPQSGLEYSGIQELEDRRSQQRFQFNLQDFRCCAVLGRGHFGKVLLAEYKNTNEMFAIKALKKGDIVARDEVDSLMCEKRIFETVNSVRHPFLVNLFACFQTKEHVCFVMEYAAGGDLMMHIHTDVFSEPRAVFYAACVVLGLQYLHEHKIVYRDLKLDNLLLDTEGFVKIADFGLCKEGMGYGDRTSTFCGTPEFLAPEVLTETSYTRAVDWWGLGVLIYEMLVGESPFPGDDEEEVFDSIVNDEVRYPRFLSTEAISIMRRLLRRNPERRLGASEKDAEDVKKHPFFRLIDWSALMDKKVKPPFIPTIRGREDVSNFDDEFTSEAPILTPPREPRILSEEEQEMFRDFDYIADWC
In data set [4] the target is Fibroblast growth factor receptor 3 (Homo sapiens, UniProt P22607). Put plainly: Inhibition of human recombinant His-tagged FGFR3 cytoplasmic domain (399 to 806 residues) expressed in baculovirus using Tyr-4 peptide after 1 hr by FRET-based Z'-Lyte assay.
In data set [5] the target is Homeodomain-interacting protein kinase 3 (Homo sapiens) (UniProt Q9H422). Put plainly: Inhibition of wild-type human partial length HIPK3 (M153 to N562 residues) expressed in HEK293 cells assessed as residual activity at 1000 nM after 30 mins by Kinomescan method relative to control. Format: cell-based.
Data set [6] addresses RAF proto-oncogene serine/threonine-protein kinase (Homo sapiens) (UniProt P04049). Description: Inhibition of wild-type human partial length RAF1 (I330 to T640 residues) expressed in Escherichia coli BL21 assessed as residual activity at 1000 nM after 30 mins by Kinomescan method relative to control.
The target in data set [7] is Serine/threonine-protein kinase Nek7 (Homo sapiens) (UniProt Q8TDX7). Put plainly: Inhibition of wild-type human full length NEK7 (M1 to S302 residues) expressed in Escherichia coli BL21 assessed as residual activity at 1000 nM after 30 mins by Kinomescan method relative to control. The gist of the method: (§1)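 Single-concentration screen at 1 µM across a 456-kinase KINOMEscan panel. The read-out is Percent Control for each kinase.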

For data set [8], the target named is Ribosomal protein S6 kinase alpha-3 (Homo sapiens) (UniProt P51812). Put plainly: Inhibition of wild-type human partial length N-terminal RSK3 kinase domain 1 (M1 to Q385 residues) expressed in Escherichia coli BL21 assessed as residual activity at 1000 nM after 30 mins by Kinomescan method relative to control.
Data set [9] deals with Serine/threonine-protein kinase MRCK gamma (Homo sapiens) (UniProt Q6DT37). Put plainly: Inhibition of wild-type human partial length DMPK2 (S46 to S408 residues) expressed in Escherichia coli BL21 assessed as residual activity at 1000 nM after 30 mins by Kinomescan method relative to control.
In data set [10] the test system is Leucine-rich repeat serine/threonine-protein kinase 2 (Homo sapiens), Q5S007 [G2019S]. Description: Inhibition of human partial length LRRK2 G2019S mutant (H970 to E2527 residues) expressed in HEK293 cells assessed as residual activity at 1000 nM after 30 mins by Kinomescan method relative to control. The data set is classed as cell-based. The method in brief: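 KINOMEscan binding panel of 456 kinases, with the test compound at a single concentration of 1 µM. Read-out is Percent Control.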
Sequence of Leucine-rich repeat serine/threonine-protein kinase 2 (Homo sapiens), Q5S007 [G2019S] (Q5S007 whole entry G2019S, the tested form may be a part): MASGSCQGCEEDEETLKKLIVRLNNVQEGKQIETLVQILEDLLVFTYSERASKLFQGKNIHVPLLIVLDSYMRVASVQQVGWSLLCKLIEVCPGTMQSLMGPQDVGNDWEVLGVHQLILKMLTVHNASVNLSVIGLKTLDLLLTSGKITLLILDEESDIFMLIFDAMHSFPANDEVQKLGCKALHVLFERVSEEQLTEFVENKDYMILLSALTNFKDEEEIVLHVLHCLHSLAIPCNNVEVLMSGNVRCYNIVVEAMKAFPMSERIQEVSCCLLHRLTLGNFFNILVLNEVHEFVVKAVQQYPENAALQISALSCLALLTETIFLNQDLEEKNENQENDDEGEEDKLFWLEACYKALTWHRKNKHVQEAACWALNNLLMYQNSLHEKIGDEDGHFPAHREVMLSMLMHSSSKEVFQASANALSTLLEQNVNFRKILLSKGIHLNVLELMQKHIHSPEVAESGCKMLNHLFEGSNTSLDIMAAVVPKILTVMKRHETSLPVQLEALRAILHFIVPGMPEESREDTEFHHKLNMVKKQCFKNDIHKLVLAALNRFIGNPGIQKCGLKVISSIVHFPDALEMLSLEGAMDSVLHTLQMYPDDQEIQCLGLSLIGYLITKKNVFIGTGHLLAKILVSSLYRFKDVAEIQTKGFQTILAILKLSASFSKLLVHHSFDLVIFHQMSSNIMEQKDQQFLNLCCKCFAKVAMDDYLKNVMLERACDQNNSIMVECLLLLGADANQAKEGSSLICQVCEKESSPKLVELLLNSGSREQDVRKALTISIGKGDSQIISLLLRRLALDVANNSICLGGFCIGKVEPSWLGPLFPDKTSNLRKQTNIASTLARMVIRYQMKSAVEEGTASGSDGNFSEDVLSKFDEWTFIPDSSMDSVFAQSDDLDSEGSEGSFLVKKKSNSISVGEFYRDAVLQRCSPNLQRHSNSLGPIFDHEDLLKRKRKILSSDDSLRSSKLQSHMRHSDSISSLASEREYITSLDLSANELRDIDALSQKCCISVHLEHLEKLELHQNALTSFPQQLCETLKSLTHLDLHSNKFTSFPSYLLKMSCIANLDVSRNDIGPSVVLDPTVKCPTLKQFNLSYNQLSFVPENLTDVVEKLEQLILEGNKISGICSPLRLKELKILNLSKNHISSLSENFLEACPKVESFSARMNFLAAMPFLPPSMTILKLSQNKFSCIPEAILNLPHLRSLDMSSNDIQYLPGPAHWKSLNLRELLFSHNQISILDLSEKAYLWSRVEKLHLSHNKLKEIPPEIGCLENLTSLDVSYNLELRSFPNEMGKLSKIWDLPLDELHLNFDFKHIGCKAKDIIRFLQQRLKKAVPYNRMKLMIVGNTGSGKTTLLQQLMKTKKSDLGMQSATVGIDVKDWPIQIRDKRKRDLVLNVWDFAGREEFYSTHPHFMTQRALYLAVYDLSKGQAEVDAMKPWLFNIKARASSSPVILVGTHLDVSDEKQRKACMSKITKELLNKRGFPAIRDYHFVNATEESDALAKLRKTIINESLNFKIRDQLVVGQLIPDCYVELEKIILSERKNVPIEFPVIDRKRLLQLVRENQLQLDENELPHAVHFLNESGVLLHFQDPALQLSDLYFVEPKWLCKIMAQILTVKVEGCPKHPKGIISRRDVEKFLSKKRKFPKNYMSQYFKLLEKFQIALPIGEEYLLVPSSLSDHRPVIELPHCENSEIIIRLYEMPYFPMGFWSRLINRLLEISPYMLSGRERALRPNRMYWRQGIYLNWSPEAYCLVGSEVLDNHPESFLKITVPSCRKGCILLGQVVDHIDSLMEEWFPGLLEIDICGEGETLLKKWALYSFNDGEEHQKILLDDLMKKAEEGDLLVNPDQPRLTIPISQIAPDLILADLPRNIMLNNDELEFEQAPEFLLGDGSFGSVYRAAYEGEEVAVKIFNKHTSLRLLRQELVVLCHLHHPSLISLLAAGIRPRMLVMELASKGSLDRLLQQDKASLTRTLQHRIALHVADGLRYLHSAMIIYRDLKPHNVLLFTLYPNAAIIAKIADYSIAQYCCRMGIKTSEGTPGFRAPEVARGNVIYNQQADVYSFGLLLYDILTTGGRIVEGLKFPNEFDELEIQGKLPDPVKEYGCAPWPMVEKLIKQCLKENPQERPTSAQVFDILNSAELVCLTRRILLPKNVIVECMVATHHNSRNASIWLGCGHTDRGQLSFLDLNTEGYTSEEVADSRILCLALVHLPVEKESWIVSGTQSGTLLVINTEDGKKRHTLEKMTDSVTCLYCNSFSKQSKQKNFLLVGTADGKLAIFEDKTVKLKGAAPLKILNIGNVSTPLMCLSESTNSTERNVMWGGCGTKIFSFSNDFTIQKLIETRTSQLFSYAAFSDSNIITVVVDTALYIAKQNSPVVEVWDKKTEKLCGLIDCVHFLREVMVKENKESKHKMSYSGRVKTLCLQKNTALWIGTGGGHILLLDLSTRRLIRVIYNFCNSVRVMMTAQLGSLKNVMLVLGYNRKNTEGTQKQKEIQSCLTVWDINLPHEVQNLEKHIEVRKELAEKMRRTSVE

For data set [11], the target named is Receptor-type tyrosine-protein kinase FLT3 (Homo sapiens) (UniProt P36888). Description: Inhibition of wild-type human partial length FLT3 (V592 to Y969 residues) expressed in Escherichia coli BL21 assessed as residual activity at 1000 nM after 30 mins by Kinomescan method relative to control.
Sequence of Receptor-type tyrosine-protein kinase FLT3 (Homo sapiens) (P36888 whole entry, the tested form may be a part): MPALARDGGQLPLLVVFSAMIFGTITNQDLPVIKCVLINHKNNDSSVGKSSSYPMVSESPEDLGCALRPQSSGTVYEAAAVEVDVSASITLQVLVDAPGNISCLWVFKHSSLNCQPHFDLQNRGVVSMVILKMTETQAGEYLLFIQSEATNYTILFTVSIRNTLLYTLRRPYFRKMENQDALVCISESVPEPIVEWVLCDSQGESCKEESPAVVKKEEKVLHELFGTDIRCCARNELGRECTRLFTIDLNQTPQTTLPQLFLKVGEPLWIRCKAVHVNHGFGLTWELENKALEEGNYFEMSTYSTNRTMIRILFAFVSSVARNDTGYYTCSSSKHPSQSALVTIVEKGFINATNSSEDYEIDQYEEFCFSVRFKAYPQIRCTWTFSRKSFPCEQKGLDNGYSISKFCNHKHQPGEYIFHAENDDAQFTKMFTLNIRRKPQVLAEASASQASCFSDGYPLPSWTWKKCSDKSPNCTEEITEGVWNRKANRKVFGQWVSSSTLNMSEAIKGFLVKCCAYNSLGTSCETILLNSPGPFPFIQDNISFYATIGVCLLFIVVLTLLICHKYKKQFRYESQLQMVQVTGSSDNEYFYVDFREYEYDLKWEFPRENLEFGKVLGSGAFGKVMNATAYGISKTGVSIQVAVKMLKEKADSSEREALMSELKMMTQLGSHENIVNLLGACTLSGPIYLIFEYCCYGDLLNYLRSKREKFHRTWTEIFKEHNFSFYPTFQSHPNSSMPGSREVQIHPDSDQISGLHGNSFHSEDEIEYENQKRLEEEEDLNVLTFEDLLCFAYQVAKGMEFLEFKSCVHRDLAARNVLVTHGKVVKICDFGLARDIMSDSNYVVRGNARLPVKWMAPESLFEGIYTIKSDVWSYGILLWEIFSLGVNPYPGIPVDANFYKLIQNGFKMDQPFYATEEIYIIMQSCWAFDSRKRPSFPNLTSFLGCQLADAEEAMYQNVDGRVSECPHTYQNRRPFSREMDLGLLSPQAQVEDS
The target in data set [12] is Leucine-rich repeat serine/threonine-protein kinase 2 (Homo sapiens) (UniProt Q5S007). Description: Inhibition of wild-type human partial length LRRK2 (H970 to E2527 residues) expressed in HEK293 cells assessed as residual activity at 1000 nM after 30 mins by Kinomescan method relative to control. The data set is classed as cell-based.
Data set [13] has as its target Serine/threonine-protein kinase Nek2 (Homo sapiens) (UniProt P51955). Put plainly: Inhibition of wild-type human partial length NEK2 (M1 to K309 residues) expressed in Escherichia coli BL21 assessed as residual activity at 1000 nM after 30 mins by Kinomescan method relative to control.
The target of data set [14] is Myosin-IIIa (Homo sapiens) (UniProt Q8NEV4). Put plainly: Inhibition of wild-type human partial length MYO3A (M1 to K338 residues) expressed in Escherichia coli BL21 assessed as residual activity at 1000 nM after 30 mins by Kinomescan method relative to control.
The target in data set [15] is Serine/threonine-protein kinase RIO2 (Homo sapiens) (UniProt Q9BVS4). Put plainly: Inhibition of wild-type human partial length RIOK2 (M1 to D313 residues) expressed in HEK293 cells assessed as residual activity at 1000 nM after 30 mins by Kinomescan method relative to control. Format: cell-based.
Data set [16] has as its target MAP kinase-interacting serine/threonine-protein kinase 2 (Homo sapiens) (UniProt Q9HBH9). Put plainly: Inhibition of wild-type human partial length MKNK2 (G63 to S388 residues) expressed in HEK293 cells assessed as residual activity at 1000 nM after 30 mins by Kinomescan method relative to control. The data set is classed as cell-based.
The target of data set [17] is Tyrosine-protein kinase Fyn (Homo sapiens) (UniProt P06241). Description: Inhibition of wild-type human partial length FYN (T243 to L534 residues) expressed in Escherichia coli BL21 assessed as residual activity at 1000 nM after 30 mins by Kinomescan method relative to control.
For data set [18], the target named is Mitogen-activated protein kinase 1 (Homo sapiens) (UniProt P28482). Put plainly: Inhibition of wild-type human full length ERK2 (M1 to S360 residues) expressed in Escherichia coli BL21 assessed as residual activity at 1000 nM after 30 mins by Kinomescan method relative to control. The method in brief:
as §1

The subject of data set [19] is Tyrosine-protein kinase ABL1 (Homo sapiens), P00519 [M351T]. Description: Inhibition of human phosphorylated ABL1 M351T mutant (S229 to K512 residues) expressed in HEK293 cells assessed as residual activity at 1000 nM after 30 mins by Kinomescan method relative to control. The data set is classed as cell-based. The gist of the method:
(§2)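 Single-point screen at a fixed 1 µM, run within a 456-kinase DiscoveRx KINOMEscan panel. Each kinase's read-out is Percent Control, i.e. signal relative to a control without compound. Hits were scored by a Percent Control < 35 cut-off, and an S(35) selectivity score was calculated across the non-mutant kinases.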

The target in data set [20] is Mitogen-activated protein kinase 11 (Homo sapiens) (UniProt Q15759). Put plainly: Inhibition of wild-type human full length p38-beta (M1 to Q364 residues) expressed in Escherichia coli BL21 assessed as residual activity at 1000 nM after 30 mins by Kinomescan method relative to control.
Data set [21] addresses Casein kinase I isoform delta (Homo sapiens) (UniProt P48730). Description: Inhibition of wild-type human full length CSNK1D (M1 to K409 residues) expressed in Escherichia coli BL21 assessed as residual activity at 1000 nM after 30 mins by Kinomescan method relative to control. The method in brief: as §2

pIC50: −log10 of the molar value.

Sequence of RAF proto-oncogene serine/threonine-protein kinase (Homo sapiens) (P04049 whole entry, the tested form may be a part): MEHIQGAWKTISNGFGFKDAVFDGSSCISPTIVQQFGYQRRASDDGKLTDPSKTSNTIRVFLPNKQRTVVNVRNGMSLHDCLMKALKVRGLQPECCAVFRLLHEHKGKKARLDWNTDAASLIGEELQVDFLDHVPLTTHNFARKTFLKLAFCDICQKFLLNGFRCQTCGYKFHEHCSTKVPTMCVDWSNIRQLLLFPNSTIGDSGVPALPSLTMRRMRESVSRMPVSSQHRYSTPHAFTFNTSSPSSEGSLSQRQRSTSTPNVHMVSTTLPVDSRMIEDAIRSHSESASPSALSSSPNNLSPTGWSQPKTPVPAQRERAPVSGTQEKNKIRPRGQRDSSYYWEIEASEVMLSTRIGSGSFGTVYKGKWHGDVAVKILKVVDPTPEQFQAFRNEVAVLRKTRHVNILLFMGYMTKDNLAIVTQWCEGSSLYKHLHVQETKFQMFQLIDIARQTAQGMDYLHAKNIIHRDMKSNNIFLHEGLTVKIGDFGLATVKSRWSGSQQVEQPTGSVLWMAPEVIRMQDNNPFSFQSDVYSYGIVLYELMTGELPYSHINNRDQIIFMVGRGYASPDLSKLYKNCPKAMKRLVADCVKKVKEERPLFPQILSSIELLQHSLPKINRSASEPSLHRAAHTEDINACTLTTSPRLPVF

As usually defined, the pIC50 is the IC50 on a negative log10 scale, so that one unit is a factor of ten. Turning to `COc1cc(OC)c(Cl)c(N2Cc3cnc(Nc4ccc(F)cc4)nc3N(C3CCN(C(=O)/C=C/CN(C)C)CC3)C2=O)c1Cl`, the activity at 0.5 h, 1 µM in [1] stood at 7.3%. Further, the Activity was 92% in [2]; 91% in data set [3]; 100% in [5]; 96% in data set [6]; 100% in data set [7]; 97% in data set [8]. Moreover, the Activity in data set [9] was 100%; in data set [10] it was 98%; in data set [11], 96%; in data set [12], 100%; in [13] it was 53%; in data set [14], 96%. Also, the Activity was found to be 100% in [15]; 86% in data set [16]; 19% in [17]; 100% in [18]; 47% in data set [19]; 87% in data set [20]. In data set [21], the Activity worked out at 96%. Besides, the negative-log IC50 (pIC50) in data set [4] is 8.29.
